Assay outcomes: PubChem, The Scripps Research Institute Molecular Screening Center
OX1R antag-1: antagonists of human orexin 1 receptor | O43613 | inhibition, % at 5 µM | CHO/OX1R cells, Fluo-8 calcium fluorescence, orexin A | hit rate 0.43% among 330,000;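 active means inhibition above its plate's threshold, mean inhibition of all tested compounds on the plate plus 3 SD, cut at about 37% in these data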
TAAR1 ag: human TAAR1 agonism. Q96RJ0. CHO RD-HGA16 TAAR1, Fluo-8 calcium fluorescence; vehicle wells 0%, saturating PEA agonist 100%. activation, % at 3 µM. hit rate 0.99% among 360,000;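 active means activation above the mean activation of all test compounds in the run plus 3 SD, cut at about 38% in these data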
Target sequence (Q96RJ0 whole entry, looked up): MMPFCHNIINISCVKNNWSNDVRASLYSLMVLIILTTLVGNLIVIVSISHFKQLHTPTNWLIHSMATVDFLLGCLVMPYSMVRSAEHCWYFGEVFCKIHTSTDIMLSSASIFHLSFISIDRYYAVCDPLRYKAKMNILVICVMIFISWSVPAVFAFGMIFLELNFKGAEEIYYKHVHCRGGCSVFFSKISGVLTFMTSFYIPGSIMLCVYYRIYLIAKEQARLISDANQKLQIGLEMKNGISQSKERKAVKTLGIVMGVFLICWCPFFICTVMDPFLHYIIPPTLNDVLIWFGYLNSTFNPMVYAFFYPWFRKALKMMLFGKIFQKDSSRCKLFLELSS
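System: CHO-derived RD-HGA16 cells with stable Gα16 and human TAAR1 / Times: 17-24 h plating, Fluo-8 75 min 37 °C, 30 min RT / Technique: calcium-sensitive Fluo-8 signal, excitation 470-495, emission 515-575 nm / Measure: % activation relative to PEA EC100 response / Benchmarks: DMSO and PEA EC100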
CHO parental Ca: counter-screen for OX1R antagonists: effect in parental CHO cells. parental CHO-K1, ATP-induced calcium, Fluo-8 fluorescence. inhibition, % at 5.6 µM. hit rate 0.63% among 330,000;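 active means inhibition above that plate's mean sample inhibition plus 3 SD, cut at about 26% in these data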
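Test system: untransfected parental CHO cell line; also added: ATP stimulus; dosing: 5.6 µM, single dose; signal: calcium-sensitive Fluo-8 fluorescence; measure: percent inhibition of ATP-evoked calcium rise, normalized to controls; benchmarks: low control ATP plus DMSO, high control DMSO only; replication: one well per compound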
GPR7 antagonist: blocks human GPR7 receptor signaling | hit rate 1.1% among 290,000 | GPR7-expressing cells, fluorescence antagonist assay | P48145 | inhibition, % at 4.4 µM | AID 1861; in the data active means inhibition above about 16%, passing the limit was not always enough;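 further: cells stimulated with the agonist NPW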
Target sequence (P48145 whole entry, looked up): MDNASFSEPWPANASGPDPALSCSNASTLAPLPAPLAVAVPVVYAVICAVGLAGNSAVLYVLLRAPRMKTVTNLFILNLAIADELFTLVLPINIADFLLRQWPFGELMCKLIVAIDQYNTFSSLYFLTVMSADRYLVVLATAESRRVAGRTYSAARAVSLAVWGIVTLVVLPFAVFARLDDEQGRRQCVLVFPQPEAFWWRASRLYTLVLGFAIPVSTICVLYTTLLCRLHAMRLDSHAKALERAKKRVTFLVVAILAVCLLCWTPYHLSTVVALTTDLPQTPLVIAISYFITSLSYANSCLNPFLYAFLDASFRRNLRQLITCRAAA
TAAR1 antag: antagonists of human TAAR1; Q96RJ0; CHO RD-HGA16 TAAR1, Fluo-8 calcium fluorescence, antagonist; inhibition, % at 3 µM; hit rate 1.5% among 360,000;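 active means inhibition above a per-plate cutoff, the mean inhibition of test compounds on that plate plus 3 SD, cut at about 49% in these data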
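Test system – hTAAR1-expressing CHO RD-HGA16 cells, Gα16-coupled · Reagent – β-PEA at EC80 concentration, post-compound challenge · Compound dosing – 3 µM, single point · Timing – 140 s kinetic read after compound, 140 s after agonist · Detection – Fluo-8 intracellular calcium dye fluorescence, real-time kinetic reads · Control set – DMSO and EC80 PEA controls · Repeats – n of 1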
OX1R antag-2: OX1R (human) antagonism; O43613; OX1R-expressing cells, FRET antagonist read-out; inhibition, % at 6.6 µM; hit rate 1.8% among 330,000; in the data active means inhibition mostly above about 38%, no sharp cut-off; inactive means mostly below about 40%
GPR7 antag cf: confirmation of human GPR7 antagonists. shares compounds with GPR7 antagonist. GPR7-expressing cells, calcium fluorescence antagonist mode. inhibition, % at 4.4 µM. hit rate 52% among 2,400. AID 1952; in the data active means inhibition above about 24%;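 further: stimulated with the GPR7 agonist NPW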
MCHR1 antagonist: counter-screen for GPR7 antagonists: antagonists of human MCHR1; shares compounds with GPR7 antagonist; MCHR1-expressing cells, fluorescence antagonist assay; inhibition, % at 4.4 µM; hit rate 62% among 2,400; AID 2148; in the data active means inhibition above about 22%
Large screens that a line does not name were inactive (follow-up assays come after a bar, where shown); ! = not active in a repeat. Only some compounds are listed: those with a hit (about 4.5% of all), similar ones and a draw of the others.

CC(C)Cc1ccc(C(C)C(=O)OCC(=O)c2c[nH]c3ccccc23)cc1 (configuration not stated)	OX1R antag-1 39, TAAR1 ag 55, CHO parental Ca 75, GPR7 antagonist 34 | GPR7 antag cf 67 | MCHR1 antagonist 78
C[C@@]12CC[C@@H](C3=C(CCC3)C1)N2c1ccccc1	none (no result: OX1R antag-1, CHO parental Ca, GPR7 antagonist, OX1R antag-2)
COc1ccccc1S(=O)(=O)N(C)C[C@@H]1OCc2cnnn2CCCC(=O)N([C@@H](C)CO)C[C@H]1C	none (no result: OX1R antag-1, CHO parental Ca, GPR7 antagonist, OX1R antag-2)
c1ccc(-c2nc(-c3ccncc3)no2)cc1	none
CC(C)(c1ccccc1)c1ccc(OCCN2CCOCC2)cc1	GPR7 antagonist 37 | GPR7 antag cf inactive | MCHR1 antagonist inactive
O=C(C[C@@H]1C=C[C@@H](NC(=O)c2cccnc2)[C@@H](CO)O1)NCc1ccncn1	none (no result: OX1R antag-1, CHO parental Ca, GPR7 antagonist, OX1R antag-2)
COc1ccc(/C=N/Nc2cc(C)nc3ccccc23)cc1	none
CC(=O)c1cccc(NC(=O)Nc2ccccc2)c1	none
Cc1ccc(OCC(O)CNC2CCCC2)c(C)c1 (configuration not stated)	none (no result: OX1R antag-1, CHO parental Ca, OX1R antag-2)
c1ccc(C(Cc2nc(-c3ccncc3)no2)c2ccccc2)cc1	GPR7 antagonist 50.5 | GPR7 antag cf 53.6 | MCHR1 antagonist 44.7
CCN(C(=O)COC(=O)Cn1cnc2c1c(=O)n(C)c(=O)n2C)C1CCS(=O)(=O)C1 (configuration not stated)	GPR7 antagonist 29 | GPR7 antag cf inactive | MCHR1 antagonist inactive
CN(C)CCCN1c2ccccc2Sc2ccc(Cl)cc21	GPR7 antagonist 35! | GPR7 antag cf 46 | MCHR1 antagonist 57
O=C(Nc1cccc(CNCCc2c[nH]c3ccccc23)c1)c1ccccc1Cl	TAAR1 ag 49, GPR7 antagonist 47 | GPR7 antag cf 54 | MCHR1 antagonist 51
O=C(COC(=O)[C@H](Cc1ccccc1)NC(=O)c1cccs1)Nc1ccccc1C(F)(F)F	GPR7 antagonist 23 | GPR7 antag cf 39 | MCHR1 antagonist 32
Cc1nccn1-c1ccc(NC(=O)[C@@H](Cc2ccccc2)NC(=O)[C@H]2O[C@@H](n3ccc(=O)[nH]c3=O)[C@H](O)[C@@H]2O)cc1	none (no result: OX1R antag-1, CHO parental Ca, GPR7 antagonist, OX1R antag-2)
O=C(c1ccc([N+](=O)[O-])s1)N1CCc2ccccc21	none
COc1ccc(C(=O)CSc2nnc(-c3cccs3)n2-c2ccccc2)cc1	none
CCc1ccc(NC(=O)C/C(C)=N/NC(=O)COc2ccc(C)cc2Br)cc1	GPR7 antagonist 42 | GPR7 antag cf inactive | MCHR1 antagonist inactive
CCOc1cccc(OCCNC2CCCC2)c1	GPR7 antagonist 61 | GPR7 antag cf inactive | MCHR1 antagonist inactive
O=C(Cc1ccc(NC(=O)C2CCCN(C(=O)c3ccccc3)C2)cc1)Nc1cccc(C(=O)N2CCCC2)c1 (configuration not stated)	none (no result: OX1R antag-1, CHO parental Ca, GPR7 antagonist, OX1R antag-2)
Cc1ccc(S(=O)(=O)N2Cc3ccccc3CC2C(=O)Nc2ccc3c(c2)OCO3)cc1 (configuration not stated)	none
Clc1ccc(Cn2ncc3c(NCc4ccco4)ncnc32)c(Cl)c1	GPR7 antagonist 28, TAAR1 antag 53 | GPR7 antag cf 37 | MCHR1 antagonist 56
Cc1cc(Br)ccc1SCC(=O)OCC(=O)Nc1ccc2[nH]c(=O)[nH]c2c1	none (no result: GPR7 antagonist)
CCN1CCN(C(c2nnnn2Cc2ccc3c(c2)OCO3)C(C)C)CC1 (configuration not stated)	none
CN(C)S(=O)(=O)Oc1ccsc1C(=O)Nc1ccc(Cl)c(Cl)c1	GPR7 antagonist 28 | GPR7 antag cf inactive | MCHR1 antagonist 58
Cc1ccc(Cn2cc(SCC(=O)Nc3nccs3)c3ccccc32)cc1	none
COc1cccc(-c2nn(C)c3sc(C(=O)N4CCOCC4)cc23)c1	none
O=C(NCCc1ccc2c(c1)OCO2)C1CCN(S(=O)(=O)c2ccc(Cl)cc2)CC1	none
COc1ccc(Cl)cc1N(CC(=O)NC1CC2CCC1C2)S(=O)(=O)c1ccccc1 (configuration not stated)	GPR7 antagonist 33 | GPR7 antag cf 37 | MCHR1 antagonist 62
COc1cc(/C=C(\C#N)C(=O)Nc2ccc(C(=O)O)cc2)ccc1OC(=O)c1cccc(F)c1	GPR7 antagonist 30.6 | GPR7 antag cf 33.8 | MCHR1 antagonist inactive
CC1(C(=O)Nc2ccc(Cl)c(Cl)c2)CCN1C(=O)Cc1cccc2ccccc12 (configuration not stated)	none (no result: OX1R antag-1, CHO parental Ca, GPR7 antagonist, OX1R antag-2)
COc1cccc(/C=N/Nc2ccccc2C(=O)O)c1O	none
CCN1C[C@@H]2[C@@H]3C(=O)N(C)C(=O)[C@@H]3[C@](Cc3ccccc3)(C(=O)OC)N2C1=NCc1ccccc1	none (no result: OX1R antag-1, CHO parental Ca, GPR7 antagonist, OX1R antag-2)
Cn1cc([N+](=O)[O-])cc1-c1nc2ccccc2n1C	none
C=CCNc1oc(COc2ccc(C)cc2)nc1C#N	GPR7 antagonist 24 | GPR7 antag cf inactive | MCHR1 antagonist inactive
Clc1ccc(-n2c(SC/C=C/c3ccccc3)nnc2-c2cccnc2)cc1	GPR7 antagonist 31.5 | GPR7 antag cf 26.9 | MCHR1 antagonist inactive
Cc1ccc(C(C)C)c(OCCNCc2ccccc2)c1	GPR7 antagonist 30 | GPR7 antag cf inactive | MCHR1 antagonist 68
COCCN1Cc2cc(C(=O)OC)c3c(c2C1=O)c1ccccc1n3S(=O)(=O)c1ccc(OC)cc1	none (no result: OX1R antag-1, CHO parental Ca, GPR7 antagonist, OX1R antag-2)
Cc1ccc(-n2cccn2)c(CN2CCC(CO)(CCc3ccccc3)CC2)c1	GPR7 antagonist 21 (no result: OX1R antag-1, CHO parental Ca, OX1R antag-2) | GPR7 antag cf 32 | MCHR1 antagonist 28
Cc1ccc(C2c3c(n[nH]c3C(C)C)C(=O)N2c2ccccc2)cc1 (configuration not stated)	none (no result: OX1R antag-1, CHO parental Ca, GPR7 antagonist, OX1R antag-2)
Fc1ccc(C2CCNCC2COc2ccc3c(c2)OCO3)cc1 (configuration not stated)	GPR7 antagonist 28 | GPR7 antag cf 36 | MCHR1 antagonist 28
CCN(CC(=O)Nc1c(F)cccc1F)C(=O)c1cc(S(=O)(=O)N(CC)CC)ccc1N1CCCCC1	GPR7 antagonist 29 | GPR7 antag cf 32 | MCHR1 antagonist 26
CC(C)N(c1ccccc1)c1ccc(NC(=O)COC(=O)CCN2C(=O)c3cccc([N+](=O)[O-])c3C2=O)cc1	GPR7 antagonist 29 | GPR7 antag cf 74 | MCHR1 antagonist 60
Cc1[nH]c2ccccc2c1/C=N/NC(=O)c1ccccc1	none
